Test [1] concerns MDA-MB-231. In words: Induction of apoptosis in human MDA-MB-231 cells assessed as PARP cleavage at 0.5 uM measured after 6 hrs by western blot assay. Type of test: functional, cell-based. In a few lines:
(§1)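 Cells exposed to 0.5 µM for 6 h. Lysates resolved by SDS-PAGE and blotted to PVDF, blocked in 5% milk/TBST, probed with primary antibodies at 1:1000, ECL detection. Apoptosis scored as the densitometric ratio of cleaved PARP band to intact PARP band; mean ± SD, n = 3.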
Background: A western blot detects proteins with antibodies after separation by electrophoresis.

Test [2] relates to HCT-116. The experiment in a line: Induction of apoptosis in human HCT-116 cells assessed as PARP cleavage at 0.5 uM measured after 6 hrs by western blot assay. Type of test: functional, cell-based. The method, boiled down:
as §1

The test system of test [3] is MDA-MB-231. In words: Cytotoxicity against human MDA-MB-231 cells assessed as inhibition of cell growth measured after 24 hrs by MTT assay. It is filed as functional, cell-based. The note with it: MDA-MB-231, 24 h. The method, boiled down: (§2)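 MTT viability assay, 24 h exposure to a concentration series, 10^4 cells/well. Cancer lines were in DMEM (BT549, MDA-MB-231) or RPMI-1640 (HCT116, SW620) with 10% FBS. MCF10A and NCM460 were in DMEM with 20% FBS and 10 ng/ml EGF. MTT at 5 mg/mL for 4 h at 37 °C, formazan dissolved in DMSO, A490. IC50 from curve fit; mean ± SD, at least 6 experiments.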
For orientation: Formazan colour is commonly taken as a measure of viable cells.

Test [4] relates to BT-549. The experiment in a line: Cytotoxicity against human BT-549 cells assessed as inhibition of cell growth measured after 24 hrs by MTT assay. It is filed as functional, cell-based. The note with it: BT-549, 24 h. The method, boiled down:
as §2

The subject of test [5] is MCF-10A. The experiment in a line: Cytotoxicity against human MCF-10A cells assessed as inhibition of cell growth measured after 24 hrs by MTT assay. Type of test: cell-based. The note with it: Homo sapiens, MCF-10A, 24 h. The method, boiled down:
as §2

Test [6] concerns HCT-116. The experiment in a line: Cytotoxicity against human HCT-116 cells assessed as inhibition of cell growth measured after 24 hrs by MTT assay. Type of test: functional, cell-based. The note with it: Homo sapiens, HCT-116, 24 h. In a few lines: as §2
For test [7], the system named is SW-620. The experiment in a line: Cytotoxicity against human SW-620 cells assessed as inhibition of cell growth measured after 24 hrs by MTT assay. It is filed as functional, cell-based. The conditions noted are these: SW-620, 24 h. The method, boiled down: as §2
For test [8], the system named is NCM460. The experiment in a line: Cytotoxicity against human NCM460 cells assessed as inhibition of cell growth measured after 24 hrs by MTT assay. Type of test: cell-based. The conditions noted are these: Homo sapiens, NCM460, 24 h. In a few lines:
as §2

The target of test [9] is T1, Nuclear receptor subfamily 4immunitygroup A member 1 (Homo sapiens, UniProt P22736). In words: Binding affinity to recombinant human N-terminal His-tagged Nur77-LBD (367 to 598 residues) expressed in Escherichia coli BL21 DE3 by flourescence quenching assay. In a few lines:
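Human Nur77-LBD (367–598), N-terminal His tag, pET15b in E. coli BL21 DE3, Ni resin purified. Nur77-LBD at 1 µM in PBS in a quartz cell, titrated with compound over 0.01–1 µM at 25 °C. Excitation 280 nm, emission scanned 300–500 nm; peak intensity at 330 nm versus compound concentration fitted to a reported formula for Kd.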

The target in test [10] is T1, Nuclear receptor subfamily 4immunitygroup A member 1. The experiment in a line: Binding affinity to recombinant human N-terminal His-tagged Nur77-LBD (367 to 598 residues) expressed in Escherichia coli BL21 DE3 by surface plasmon resonance assay. The method, boiled down:
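His-tagged human Nur77-LBD (367–598) from E. coli BL21 DE3, diluted to 0.05 mg/mL in 10 mM NaAc pH 5.0 and amine-coupled to a CM5 chip (~9000 RU). Compounds at 0.01–5 µM in PBS with 0.4% DMSO, 25 °C, 30 µL/min; 150 s association, 420 s dissociation, regeneration with 10 mM glycine-HCl pH 2.5. Reference- and blank-subtracted; Kd from global 1:1 kinetic fit.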

Test [11] concerns MEF. The experiment in a line: Induction of apoptosis in wild type mouse MEF cells assessed as PARP cleavage at 0.5 uM measured after 6 hrs by western blot assay. It is filed as functional, cell-based. In a few lines:
(§3)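 Wild-type, Nur77−/− or Bcl-2−/− mouse embryonic fibroblasts grown in DMEM with 10% FBS and treated with 0.5 µM for 6 h. PARP cleavage detected by western blot, primary antibodies at 1:1000, ECL.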

The subject of test [12] is MEF. The experiment in a line: Induction of apoptosis in mouse MEF cells lacking Nur77 assessed as PARP cleavage at 0.5 uM measured after 6 hrs by western blot assay. It is filed as functional, cell-based. In a few lines:
as §3

Test [13] has as its system MEF. In words: Induction of apoptosis in mouse MEF cells deficient in Bcl2 assessed as PARP cleavage at 0.5 uM measured after 6 hrs by Western blot assay. Type of test: functional, cell-based. In a few lines: as §3
In test [14] the target is T1, Nuclear receptor subfamily 4immunitygroup A member 1. The experiment in a line: Modulation of Myc-Nur77 (unknown origin) transfected in human HEK293T cells assessed as induction of Myc-Nur77 mitochondrial targeting by measuring increase in Myc-Nur77 accumulation in mitochondria at 0.5 uM measured after 2 hrs by western blot analysis. The note with it: filed as modulator. The method, boiled down: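 HEK293T cells transfected with Myc-Nur77 were exposed to 0.5 μM compound for 2 h. Cells were homogenised in sucrose Buffer D; 500 g then 5000 g spins gave a mitochondrial pellet. Whole-cell and mitochondrial fractions were western blotted for Myc-Nur77, with PARP and Tom20 as fraction-purity markers.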

Test [15] concerns BT-549. In words: Induction of apoptosis in human BT-549 cells assessed as PARP cleavage at 0.5 uM measured after 6 hrs by western blot assay. Type of test: functional, cell-based. The method, boiled down:
as §1

Test [16] deals with SW-620. The experiment in a line: Induction of apoptosis in human SW-620 cells assessed as PARP cleavage at 0.5 uM measured after 6 hrs by western blot assay. It is filed as functional, cell-based. In a few lines: as §1
Test [17] concerns the target T1, Nuclear receptor subfamily 4immunitygroup A member 1. The experiment in a line: Modulation of Myc-Nur77-LBD (unknown origin) transfected in human HEK293T cells assessed as induction of Myc-Nur77 mitochondrial targeting by measuring increase in Myc-Nur77 accumulation in mitochondria at 0.5 uM measured after 2 hrs by Mito-tracker dye based confocal microscopy method. The conditions noted are these: filed as modulator. The method, boiled down:
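HEK293T cells transfected with Myc-Nur77-LBD were given 0.5 μM compound for 2 h, stained with Mito-Tracker and immunostained. Nur77 mitochondrial localisation was visualised by confocal microscopy.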

Test [18] concerns Mus musculus. In words: Antitumour activity against FVB/N mammary tumor MMTV-PyMT mouse model assessed as inhibition of tumour growth at 3 mg/kg, po administered daily for 14 days. Type of test: functional, organism-based. The note with it: time 14.0 day. In a few lines: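 Female MMTV-PyMT transgenic mice (FVB/N background), 12 weeks old, randomized n = 6 per group; daily oral gavage 3 mg/kg for 14 days. Dosing solution: DMSO stock diluted in normal saline with 5.0% (V/V) Tween-80 to 3 mg/mL. Tumours weighed at end; mean ± SD, Student's t-test versus untreated controls.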

In general, pIC50 refers to −log10 of the IC50, conventionally taken in molar units. As usually defined, the pKd is −log10 of the Kd, conventionally taken in molar units.

The structures appear in SMILES notation. pIC50, pKd: −log10 of the molar value. The source made the active and inactive calls. The rule behind the calls is not given here.

T1 sequence (P22736 whole entry, the tested form may be a part): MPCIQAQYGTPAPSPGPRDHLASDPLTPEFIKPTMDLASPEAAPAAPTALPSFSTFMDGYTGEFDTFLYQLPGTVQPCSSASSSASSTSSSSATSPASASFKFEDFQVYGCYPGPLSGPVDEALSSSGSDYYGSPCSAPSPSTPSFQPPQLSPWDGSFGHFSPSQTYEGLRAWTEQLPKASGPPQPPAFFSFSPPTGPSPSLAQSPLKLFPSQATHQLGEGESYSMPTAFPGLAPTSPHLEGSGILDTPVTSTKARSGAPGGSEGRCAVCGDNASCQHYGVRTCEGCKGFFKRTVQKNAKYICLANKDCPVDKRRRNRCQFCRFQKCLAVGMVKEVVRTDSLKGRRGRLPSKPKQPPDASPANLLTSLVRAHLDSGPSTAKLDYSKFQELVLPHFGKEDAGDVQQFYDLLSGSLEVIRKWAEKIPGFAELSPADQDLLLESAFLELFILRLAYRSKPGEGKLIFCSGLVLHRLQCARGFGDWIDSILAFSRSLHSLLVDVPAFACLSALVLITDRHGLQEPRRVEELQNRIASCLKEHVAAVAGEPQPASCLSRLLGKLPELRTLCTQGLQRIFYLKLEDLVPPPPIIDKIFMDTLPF

`CCn1cc([C+](c2ccc(C(F)(F)F)cc2)c2c[nH]c3ccccc23)c2ccccc21`: the result in test [1], in [2] and in test [11] was Active. The pIC50 in [3] was 7.10; in test [4] it was 7.30; in test [5] it was 5.82; in test [6], 7.00; in test [7], 7.00; in test [8] it was 5.51. The figures for the negative logarithm of the Kd (pKd) in test [9] and in [10] were 7.18 and 7.44, respectively. Also, the outcome in test [12] and in test [13] was inactive.
For `FC(F)(F)c1ccc([C+](c2c[nH]c3ccccc23)c2c[nH]c3ccccc23)cc1`, the outcome in test [14], in test [1], in [2], in test [15], in [16] and in test [11] was Active. The outcome in [17] and in test [18] was Active. Also, in test [13], the result was inactive.

The record behind these values is ChEMBL document CHEMBL4819003, “Optimization of novel oxidative DIMs as Nur77 modulators of the Nur77-Bcl-2 apoptotic pathway” (Eur J Med Chem, 2021).
